19 compounds from ChEMBL document CHEMBL3632506, “Esters of some non-steroidal anti-inflammatory drugs with cinnamyl alcohol are potent lipoxygenase inhibitors with enhanced anti-inflammatory activity” (Bioorg Med Chem Lett, 2015) can be followed below.

Data set [1] relates to Rattus norvegicus. Description: Antiinflammatory activity in rat assessed as reduction of carrageenan-induced paw oedema at 0.15 mmol/kg, ip administered 5 mins before carrageenan challenge measured after 3.5 hrs. The data set is classed as functional. The method in brief: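 Rat carrageenan-induced paw oedema; compounds given ip at 0.15 mmol/kg body weight. Result expressed as percent inhibition of oedema relative to controls; mean of 6–8 animals; significance by Student's t test.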
In general terms: The carrageenan paw model is a standard test of acute inflammation.

Data set [2] can be described thus: Inhibition of soybean lipoxygenase assessed as reduction in conversion of sodium linoleate to 13-hydroperoxylinoleic acid up to 7 mins. More on the design: species or system Glycine max.
The subject of another data set is Glycine max. Description: Competitive inhibition of soybean lipoxygenase 1 mM of sodium linoleate assessed as reduction of 13-hydroperoxylinoleic acid formation up to 7 mins. The method in brief: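 Soybean lipoxygenase run with linoleic acid at 1 mM, above the saturating substrate concentration, under the same conditions as the standard inhibition assay, to test for competitive inhibition.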

The subject of data set [3] is Rattus norvegicus. Description: Antidyslipidemic activity in rat Triton-WR1339-induced hyperlipidemic model assessed as reduction of plasma total cholesterol level at 0.15 mmol/kg, ip after 24 hrs. The data set is classed as functional. Further details: scale not given: the % may be the effect or the level left. The method in brief: (§1)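 Hyperlipidemia induced in rats by tyloxapol 200 mg/kg ip; compounds given ip at 150 μmol/kg. Serum total cholesterol, triglycerides and LDL-cholesterol compared with hyperlipidemic controls. Groups of six to eight rats; significance by Student's t test.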

For data set [4], the system named is Rattus norvegicus. Put plainly: Antidyslipidemic activity in rat Triton-WR1339-induced hyperlipidemic model assessed as reduction of plasma triglyceride level at 0.15 mmol/kg, ip after 24 hrs. The data set is classed as functional. Further details: scale not given: the % may be the effect or the level left. The method, boiled down:
as §1

Data set [5] deals with Rattus norvegicus. Description: Antidyslipidemic activity in rat Triton-WR1339-induced hyperlipidemic model assessed as reduction of plasma low density lipoprotein cholesterol level at 0.15 mmol/kg, ip after 24 hrs. The data set is classed as functional. More on the design: scale not given: the % may be the effect or the level left. The method in brief:
as §1

Data set [6] in a line: Antioxidant activity assessed as DPPH radical scavenging activity at 0.2 mM after 30 mins. The data set is classed as physicochemical. The note with it: 0.5 h, 200 µM. In general terms: Loss of DPPH colour is used to gauge radical scavenging.
A further data set deals with Liver. Description: Antioxidant activity in rat hepatic microsomal membrane assessed as inhibition of ferrous ascorbate-induced lipid peroxidation after 45 mins by spectrophotometric analysis. The data set is classed as functional, cell membranes.
The test system of data set [7] is Rattus norvegicus. Description: Antiinflammatory activity in rat assessed as reduction of carrageenan-induced paw oedema at 0.30 mmol/kg, ip administered 5 mins before carrageenan challenge measured after 3.5 hrs. The data set is classed as functional.

For orientation: inhibition in vivo means the percentage by which the read-out fell short of the control. In general, IC50 refers to the concentration at which inhibition is half-maximal.

SMILES strings stand for the structures. The source made the active and inactive calls. The calls are words filed in the database; no cut-off is given here.

`Cc1c(Cl)cccc1Nc1ccccc1C(=O)O` [TOLFENAMIC ACID]: the inhibition in vivo at 150 µmol/kg in the data set with Rattus norvegicus [1] was 24%.
In the case of `CC(Cc1ccc(O)c(O)c1)C(C)Cc1ccc(O)c(O)c1` (stereo unspecified) [NORDIHYDROGUAIARETIC ACID], the half-maximal inhibitory concentration (IC50) in data set [2] worked out at 1.3 µM.
Take `O=C(O)c1ccccc1Nc1cccc(C(F)(F)F)c1` [FLUFENAMIC ACID]: in the data set on Rattus norvegicus [1], the inhibition in vivo at 150 µmol/kg worked out at 19%.
Take `CC(C)Cc1ccc(C(C)C(=O)OC/C=C/c2ccccc2)cc1` (stereo unspecified): the inhibition result with Glycine max and with Liver was “inactive” each time. Further, the Activity is listed as 53.3% in the data set on Rattus norvegicus [3], 77.5% with Rattus norvegicus [4], 75% in the data set on Rattus norvegicus [5] and “Not Active” in data set [6]. For the same compound, the inhibition in vivo at 150 µmol/kg with Rattus norvegicus [1] amounted to 46%. Besides, the inhibition in vivo at 300 µmol/kg in the data set on Rattus norvegicus [7] amounted to 68%. In addition, the IC50 in data set [2] amounted to 6.7 µM.
For `Cc1cccc(Nc2ccccc2C(=O)O)c1C` [MEFENAMIC ACID], in the data set with Rattus norvegicus [1], the inhibition in vivo at 150 µmol/kg was 44%.
For `Cc1cccc(Nc2ccccc2C(=O)OC/C=C/c2ccccc2)c1C`, the inhibition entry in the data set with Glycine max and in the data set with Liver was “inactive” in each case. For the same compound, in [6], the Activity entry is on record as “Not Active”. Also, in the data set on Rattus norvegicus [1], the inhibition in vivo at 150 µmol/kg is 62%. The IC50 in [2] is 38 µM.
`O=C(Cc1c[nH]c2ccccc12)OC/C=C/c1ccccc1`: the inhibition entry with Glycine max and in the data set on Liver was “inactive” in each case. The Activity entry in data set [6] was “Not Active”. For the same compound, in the data set on Rattus norvegicus [1], the inhibition in vivo at 150 µmol/kg came out at 33%. Moreover, the IC50 in data set [2] was 116 µM.
For the compound `O=C(Cc1ccccc1Nc1c(Cl)cccc1Cl)OC/C=C/c1ccccc1`, the inhibition entry with Glycine max and with Liver was “inactive” in each case. Besides, the Activity in the data set on Rattus norvegicus [3] is reported as 78.4%; in the data set on Rattus norvegicus [4], 71.6%; in the data set with Rattus norvegicus [5] it was 76.8%; in data set [6], “Not Active”. In addition, the inhibition in vivo at 150 µmol/kg in the data set on Rattus norvegicus [1] came out at 53%. The IC50 in data set [2] came out at 78 µM.
As for `O=C(CCCCC1CCSS1)OC/C=C/c1ccccc1` (stereo unspecified), the inhibition entry in the data set with Glycine max and with Liver was “inactive” throughout. In addition, in data set [6], the Activity entry is “Not Active”. Besides, in the data set on Rattus norvegicus [1], the inhibition in vivo at 150 µmol/kg was 48%. For the same compound, the inhibition in vivo at 300 µmol/kg with Rattus norvegicus [7] was 57%. Also, the IC50 in [2] was 11.3 µM.
Turning to `O=C(OC/C=C/c1ccccc1)c1ccccc1Nc1cccc(C(F)(F)F)c1`, the inhibition result with Glycine max and in the data set with Liver was “inactive” throughout. In addition, the Activity in the data set with Rattus norvegicus [3] is reported as 48.4%; with Rattus norvegicus [4], 50.1%; with Rattus norvegicus [5] it was 65.1%; in [6] it was “Not Active”. Besides, the inhibition in vivo at 150 µmol/kg in the data set on Rattus norvegicus [1] stood at 48%. Moreover, the IC50 in [2] amounted to 9 µM.
For `COc1ccc2cc([C@H](C)C(=O)OC/C=C/c3ccccc3)ccc2c1`, the inhibition result in the data set with Glycine max and with Liver was “inactive” in each case. The Activity result in data set [6] is on record as “Not Active”. Further, the inhibition in vivo at 150 µmol/kg in the data set with Rattus norvegicus [1] turned out to be 60%. The IC50 in [2] worked out at 40.5 µM.
Consider `CC(C(=O)OC/C=C/c1ccccc1)c1cccc(C(=O)c2ccccc2)c1` (stereo unspecified), for which the inhibition result with Glycine max and in the data set with Liver was “inactive” throughout. Besides, the Activity result in data set [6] is given as “Not Active”. Further, the inhibition in vivo at 150 µmol/kg in the data set with Rattus norvegicus [1] was found to be 55%. In addition, the IC50 in data set [2] turned out to be 22.5 µM.
Consider `O=C(O)Cc1ccccc1Nc1c(Cl)cccc1Cl` [DICLOFENAC], for which, in the data set on Rattus norvegicus [1], the inhibition in vivo at 150 µmol/kg turned out to be 37%.
Regarding `COc1ccc2cc([C@H](C)C(=O)O)ccc2c1` [NAPROXEN], the inhibition in vivo at 150 µmol/kg in the data set on Rattus norvegicus [1] came to 11%.
As to `COc1ccc2c(c1)c(CC(=O)OC/C=C/c1ccccc1)c(C)n2C(=O)c1ccc(Cl)cc1`, the inhibition entry in the data set with Glycine max and in the data set with Liver was “inactive” throughout. For the same compound, the Activity result in data set [6] is “Not Active”. Besides, the inhibition in vivo at 150 µmol/kg in the data set on Rattus norvegicus [1] came out at 56%. The IC50 in data set [2] worked out at 9 µM.
Take `OC/C=C/c1ccccc1` [CINNAMIC ALCOHOL]: the inhibition in vivo at 150 µmol/kg in the data set with Rattus norvegicus [1] was 13%. Moreover, the IC50 in [2] is 250 µM.
`CC(C)Cc1ccc(C(C)C(=O)O)cc1` (stereo unspecified) [IBUPROFEN]: in the data set with Rattus norvegicus [1], the inhibition in vivo at 150 µmol/kg worked out at 36%.
With `COc1ccc2c(c1)c(CC(=O)O)c(C)n2C(=O)c1ccc(Cl)cc1` [INDOMETHACIN], the inhibition in vivo at 150 µmol/kg in the data set on Rattus norvegicus [1] is 42%.
In the case of `Cc1c(Cl)cccc1Nc1ccccc1C(=O)OC/C=C/c1ccccc1`, the inhibition entry in the data set on Glycine max and in the data set on Liver was “inactive” throughout. For the same compound, the Activity result in [6] is recorded as “Not Active”. The inhibition in vivo at 150 µmol/kg with Rattus norvegicus [1] was determined as 42%. Besides, the IC50 in [2] was found to be 9.6 µM.
